According to ChEMBL document CHEMBL1139845, “Synthesis and biological evaluation of novel 1-deoxy-1-[6-[((hetero)arylcarbonyl)hydrazino]- 9H-purin-9-yl]-N-ethyl-beta-D-ribofuranuronamide derivatives as useful templates for the development of A2B adenosine receptor agonists” (J Med Chem, 2007):

Key:
Adenosine receptor A2a = Adenosine receptor A2a (Homo sapiens, UniProt P29274); test: Displacement of [3H]CGS-21680 from human adenosine A2A receptor expressed in CHO cells; format: cell-based
[1] = target: T1, Adenosine receptor A3 (Homo sapiens) (UniProt P0DMS8); test: (§1) Displacement of [125I]AB-MECA from human adenosine A3 receptor expressed in CHO cells; format: cell-based
T1 sequence (whole entry): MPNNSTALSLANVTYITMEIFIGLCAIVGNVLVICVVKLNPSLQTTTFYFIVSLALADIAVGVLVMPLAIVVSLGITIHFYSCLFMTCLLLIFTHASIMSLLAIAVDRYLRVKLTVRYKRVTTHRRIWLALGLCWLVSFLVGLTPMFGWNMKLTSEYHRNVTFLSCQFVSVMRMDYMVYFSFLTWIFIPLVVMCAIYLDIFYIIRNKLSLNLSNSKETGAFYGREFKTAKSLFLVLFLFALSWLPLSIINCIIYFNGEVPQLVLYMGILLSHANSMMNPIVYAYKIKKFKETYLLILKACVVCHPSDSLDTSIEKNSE
In short: (§2)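 Membranes from CHO cells expressing hA3, 50 µg protein/assay, pretreated with adenosine deaminase. Incubated with [¹²⁵I]AB-MECA in 50 mM Tris-HCl, 10 mM MgCl₂, 1 mM EDTA, pH 7.4, at 6–8 concentrations of test compound, 60 min at 37 °C. Nonspecific binding defined with 1 µM AB-MECA. GF/B filtration. Ki obtained by Cheng–Prusoff. Mean ± SEM of 3–4 experiments in duplicate.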

Adenosine receptor A3 = target: T2, Adenosine receptor A3 (Homo sapiens, UniProt P0DMS8); test: as §1; format: cell-based; in short: as §2
T2 sequence (P0DMS8 whole entry): T1 sequence (whole entry)

Adenosine receptor A1 = target: T3, Adenosine receptor A1 (Homo sapiens, UniProt P30542); test: (§3) Displacement of [3H]CHA from human adenosine A1 receptor expressed in CHO cells; format: cell-based
T3 sequence (P30542 whole entry): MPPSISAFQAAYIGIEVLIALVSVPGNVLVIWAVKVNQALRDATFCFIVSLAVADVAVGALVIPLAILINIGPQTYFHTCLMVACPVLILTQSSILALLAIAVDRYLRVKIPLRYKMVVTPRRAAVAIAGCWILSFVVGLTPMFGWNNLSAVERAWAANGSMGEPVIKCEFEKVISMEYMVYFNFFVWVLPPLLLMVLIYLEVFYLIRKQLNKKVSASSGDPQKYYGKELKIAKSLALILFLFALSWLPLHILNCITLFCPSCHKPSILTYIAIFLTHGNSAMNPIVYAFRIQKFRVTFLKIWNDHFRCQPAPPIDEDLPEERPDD
In short: (§4)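 Membranes from hA1 CHO cells, 50 µg protein/assay, pretreated with adenosine deaminase. Incubated with 1 nM [³H]CHA in 50 mM Tris-HCl pH 7.4 at 6–8 concentrations, 150 min at 25 °C. Nonspecific binding defined with 10 µM CHA. GF/B filtration and scintillation counting. Ki obtained by Cheng–Prusoff. Mean ± SEM of 3–4 experiments in duplicate.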

[2] = target: T4, Adenosine receptor A2b (Homo sapiens) (UniProt P29275); test: (§5) Activity at human adenosine A2B receptor expressed in CHO cells assessed as stimulation of cAMP levels; format: functional, cell-based; set-up: concentration or dose not given beside the values
T4 sequence (whole entry): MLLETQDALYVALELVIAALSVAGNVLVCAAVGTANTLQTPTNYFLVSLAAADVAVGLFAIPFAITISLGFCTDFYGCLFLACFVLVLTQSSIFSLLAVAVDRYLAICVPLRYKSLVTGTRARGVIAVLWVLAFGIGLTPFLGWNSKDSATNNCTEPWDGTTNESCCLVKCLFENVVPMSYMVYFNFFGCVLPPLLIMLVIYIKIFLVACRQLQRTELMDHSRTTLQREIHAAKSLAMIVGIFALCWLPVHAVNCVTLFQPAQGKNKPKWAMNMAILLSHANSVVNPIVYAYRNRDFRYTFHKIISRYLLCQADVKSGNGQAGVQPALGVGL
In short: (§6)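 Whole CHO cells transfected with human A2B (1 × 10⁶ cells/assay), preincubated 10 min at 37 °C with adenosine deaminase 2 IU/mL and Ro 20-1724 as PDE inhibitor. Ligands (1 nM to 10 µM) were then added for 5 min. Stopped with cold 6% TCA and ether-extracted. cAMP measured by competition binding to bovine adrenal binding protein with [³H]cAMP. Mean ± SEM of 3–4 experiments in duplicate.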

Adenosine receptor A2b = target: T5, Adenosine receptor A2b (Homo sapiens, UniProt P29275); test: as §5; format: functional, cell-based; in short: as §6
T5 sequence (P29275 whole entry): T4 sequence (whole entry)

[3] = target: T6, Adenosine receptor A1 (Homo sapiens) (UniProt P30542); test: as §3; format: cell-based; in short: as §4
T6 sequence (whole entry): T3 sequence (P30542 whole entry)

Adenosine receptor A2a, sequence (P29274 whole entry): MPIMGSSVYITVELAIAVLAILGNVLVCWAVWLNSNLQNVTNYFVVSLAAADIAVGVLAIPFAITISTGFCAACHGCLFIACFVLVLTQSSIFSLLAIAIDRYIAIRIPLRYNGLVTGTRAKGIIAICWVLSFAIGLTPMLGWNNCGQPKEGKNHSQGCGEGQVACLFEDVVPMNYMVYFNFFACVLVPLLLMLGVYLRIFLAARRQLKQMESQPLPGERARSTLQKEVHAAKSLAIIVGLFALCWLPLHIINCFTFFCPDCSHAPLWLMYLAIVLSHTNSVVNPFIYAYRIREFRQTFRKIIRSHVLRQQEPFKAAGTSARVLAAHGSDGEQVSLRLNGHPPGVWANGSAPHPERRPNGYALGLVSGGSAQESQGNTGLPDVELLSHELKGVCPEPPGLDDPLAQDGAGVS

SMILES	Ki (Adenosine receptor A2a) [µM]	Activity [1] [%]	Ki (Adenosine receptor A3) [µM]	Ki (Adenosine receptor A1) [µM]	Activity (Adenosine receptor A2a) [%]	Activity [2] [%]	EC50 (Adenosine receptor A2b) [µM]	Activity [3] [%]	Activity ([2]; filed as agonist)
CCNC(=O)[C@H]1O[C@@H](n2cnc3c(NNC(=O)c4ccc(C)s4)ncnc32)[C@H](O)[C@@H]1O	2.1	19	> 5	1.1	–	–	–	–	–
CCNC(=O)[C@H]1O[C@@H](n2cnc3c(NNC(=O)c4ccc(Cl)cc4)ncnc32)[C@H](O)[C@@H]1O	> 5	20	> 5	> 5	8	6	> 5	5	–
CCNC(=O)[C@H]1O[C@@H](n2cnc3c(NNC(=O)c4ccc(Br)o4)ncnc32)[C@H](O)[C@@H]1O	1.2	13	> 5	0.78	–	–	0.369	–	–
CCNC(=O)[C@H]1O[C@@H](n2cnc3c(NNC(=O)c4ccc(C)o4)ncnc32)[C@H](O)[C@@H]1O	1.6	15	> 5	–	–	–	–	–	–
CCNC(=O)[C@H]1O[C@@H](n2cnc3c(NNC(=O)Cc4cccs4)nc(Cl)nc32)[C@H](O)[C@@H]1O	–	–	0.025	–	–	–	–	–	–
CCNC(=O)[C@H]1O[C@@H](n2cnc3c(NNC(=O)c4cc(-c5ccccc5)on4)nc(Cl)nc32)[C@H](O)[C@@H]1O	> 5	15	> 5	> 5	2	24	> 5	5	–
CCNC(=O)[C@H]1O[C@@H](n2cnc3c(NNC(=O)c4nc([N+](=O)[O-])cn4C)ncnc32)[C@H](O)[C@@H]1O	> 5	11	> 5	> 5	12	14	> 5	7	–
CCNC(=O)[C@H]1O[C@@H](n2cnc3c(NNC(=O)c4ccc(C)s4)nc(Cl)nc32)[C@H](O)[C@@H]1O	4.1	17	> 5	2.6	–	–	–	–	–
CCNC(=O)[C@H]1O[C@@H](n2cnc3c(NNC(=O)c4cccnc4)ncnc32)[C@H](O)[C@@H]1O	> 5	17	> 5	> 5	7	9	> 5	11	–
CCNC(=O)[C@H]1O[C@@H](n2cnc3c(NNC(=O)c4ccco4)ncnc32)[C@H](O)[C@@H]1O	1.55	23	> 5	1.05	–	–	–	–	Agonist
CCNC(=O)[C@H]1O[C@@H](n2cnc3c(NNC(=O)c4ccccc4)nc(Cl)nc32)[C@H](O)[C@@H]1O	> 5	45	> 5	> 5	40	5	> 5	37	–
CCNC(=O)[C@H]1O[C@@H](n2cnc3c(NNC(=O)c4cc(C)on4)nc(Cl)nc32)[C@H](O)[C@@H]1O	> 5	16	> 5	> 5	3	21	> 5	7	–
CCNC(=O)[C@H]1O[C@@H](n2cnc3c(NNC(=O)c4ccsc4)nc(Cl)nc32)[C@H](O)[C@@H]1O	3.3	18	> 5	–	–	–	–	–	–
CCNC(=O)[C@H]1O[C@@H](n2cnc3c(NNC(=O)c4sccc4C)nc(Cl)nc32)[C@H](O)[C@@H]1O	3.8	9	> 5	1.6	–	–	–	–	–
CCNC(=O)[C@H]1O[C@@H](n2cnc3c(NNC(=O)c4cccs4)nc(Cl)nc32)[C@H](O)[C@@H]1O	1.7	12	> 5	–	–	–	–	–	–
CCNC(=O)[C@H]1O[C@@H](n2cnc3c(NNC(=O)c4ccco4)nc(Cl)nc32)[C@H](O)[C@@H]1O	4.95	26	> 5	3.5	–	–	–	–	–
CCNC(=O)[C@H]1O[C@@H](n2cnc3c(NNC(=O)c4ccccc4)ncnc32)[C@H](O)[C@@H]1O	> 5	8	> 5	> 5	18	10	> 5	35	–
CCNC(=O)[C@H]1O[C@@H](n2cnc3c(NNC(=O)c4ccc[nH]4)nc(Cl)nc32)[C@H](O)[C@@H]1O	3.2	11	> 5	–	–	–	–	–	–
